Compound activity deposited in PubChem BioAssay by several laboratories.
Hits are enriched below; roughly 9.2% of the tested compounds scored in any of these assays.
HUVEC prolif 384: inhibitors of HUVEC proliferation, primary screen, cell-based, 384-well | AID 648, 2007 | CellTiter-Glo luminescence, 72 h; active compounds read low | viability, % at 10 µM (by protocol) | 86,000 compounds, 1.1% hits;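 active = viability at or below 30%; inactive = viability above 30%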;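 also: 100% = median luminescence of DMSO-only cell control wells on each plate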
ERb SRC1 inh: inhibitors of ERβ-SRC1 coactivator interaction, primary screen, biochemical, TR-FRET, ERβ LBD, SRC-1 peptide; TR-FRET ER-beta LBD / SRC1-Cy5 peptide binding; receptor agonist-loaded with 1 µM estradiol; inhibition, % at 25.6 µM; 86,000 compounds, 1.3% hits; AID 633, 2007;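 active = compounds whose percent inhibition of the receptor-coactivator binding signal exceeds about 50% in the single-dose screen, limit read from the data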;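 also: 0% = receptor plus peptide wells without compound and 100% = peptide-only wells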
Target sequence (Q92731 whole entry, looked up, the tested form may be a part): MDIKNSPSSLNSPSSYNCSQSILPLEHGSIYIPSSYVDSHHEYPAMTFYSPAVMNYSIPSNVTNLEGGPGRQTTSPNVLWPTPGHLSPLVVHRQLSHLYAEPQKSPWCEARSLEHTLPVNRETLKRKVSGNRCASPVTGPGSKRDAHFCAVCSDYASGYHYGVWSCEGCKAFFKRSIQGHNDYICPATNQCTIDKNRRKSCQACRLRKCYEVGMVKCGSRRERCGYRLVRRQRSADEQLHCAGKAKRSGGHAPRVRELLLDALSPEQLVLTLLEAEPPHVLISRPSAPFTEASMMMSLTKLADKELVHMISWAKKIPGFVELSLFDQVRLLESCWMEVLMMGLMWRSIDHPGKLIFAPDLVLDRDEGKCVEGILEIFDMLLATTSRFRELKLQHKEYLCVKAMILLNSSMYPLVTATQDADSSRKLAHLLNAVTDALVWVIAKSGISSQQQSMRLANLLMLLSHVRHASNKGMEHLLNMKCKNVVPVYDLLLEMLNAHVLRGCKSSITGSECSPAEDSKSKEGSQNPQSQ
ERa coact inh: ERα–SRC-1 coactivator interaction inhibitors, primary screen, biochemical, TR-FRET, ERα LBD, estradiol-bound | 86,000 compounds, 1.7% hits | TR-FRET ER-alpha LBD / SRC-1 peptide | inhibition, % at 25.6 µM; in the data active = inhibition above about 50%;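 also: 0% = receptor plus peptide control and 100% = peptide only without receptor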
Fibroblast inh: antiproliferative effect on LL 47 fibroblasts – human, LL 47 cells, CellTiter-Glo luminescence, primary screen | viability, % at 10 µM | 85,000 compounds, 1.1% hits | LL 47 human lung fibroblast viability, ATP luminescence; active compounds read low;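 active = viability at or below 50% in the single dose screen; inactive = viability above 50%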;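 also: compound exposure lasted 72 h before the ATP readout; 100% = median luminescence of untreated cell-only wells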
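Assay system: human lung fibroblast line LL 47, low passage. Input: 1,150 fibroblasts seeded per well. Times: overnight cell rest, 72 h compound treatment at 37 °C. Evaluation: % viability of median cell-only signal. Technique: luminescent ATP detection, CellTiter-Glo. Control set: cell-only wells, no compound.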
ERa SRC1 pot: enhancers of ERα–SRC-1 coactivator binding, primary screen, biochemical, TR-FRET, ERα LBD, low estradiol | Estrogen receptor (Homo sapiens), P03372 | TR-FRET ERalpha-LBD/SRC-Cy5 coactivator binding, 2 h; 100 = basal binding, no effect | coactivator binding (% of control), % at 25.6 µM | 86,000 compounds, 1.3% hits | AID 639, 2007; in the data active = activity above about 200%;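 also: binding measured in presence of low estradiol as agonist stimulus; 0% = peptide alone without receptor and 100% = receptor with peptide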
H69AR inhibit: proliferation blockers of H69AR lung cancer cells, primary screen, cell-based, human, 86K library. AID 598, 2007. 85,000 compounds, 6% hits. H69AR lung tumor viability, ATP luminescence, 72 h; active compounds read low. viability, % at 10 µM;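 active = viability at or below 40%; inactive = viability above 40%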;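 also: multidrug resistant small cell line overexpressing MRP-1 efflux transporter; 100% = mean luminescence of untreated control wells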
Numbers without * were called inactive; [ ] = dose if it differs, or a comment.

SMILES	HUVEC prolif 384	ERb SRC1 inh	ERa coact inh	Fibroblast inh	ERa SRC1 pot	H69AR inhibit
Cc1cc2cc(CN(Cc3ccc4c(c3)OCO4)Cc3nnnn3C3CCCC3)c(=O)[nH]c2cc1C	66	11	17	96	111	67
CCOc1ccc(-n2ccnc2SCC(=O)Nc2nnc(C)s2)cc1	102	-3	1	97	120	93
Cc1ccc(-c2csc(NC(=O)c3ccno3)n2)cc1	90	75*	73*	104	29	97
NS(=O)(=O)c1ccc(CCNC(=O)NC2(C(F)(F)F)Oc3ccccc3O2)cc1	71	13	1	81	120	20*
C=CCSc1nc(N)c2c(C)c(C)sc2n1	97	3	18	97	96	86
CCOC(=O)Cc1c(C)nc2c(-c3ccccc3)c(-c3ccccc3)[nH]n2c1=O	75	7	18	92	84	32*
C=CCn1c(SCC(=O)Nc2ccccc2C)nc2sc(C)c(C)c2c1=O	83	6	2	93	111	31*
Cc1ccn(C(=O)c2cc3c(C)nn(-c4ccccc4)c3s2)n1	53	14	15	110	135	81
O=C(c1ccc(F)cc1)C(CCCCCC(CN1CCOCC1)C(=O)c1ccc(F)cc1)CN1CCOCC1 (configuration not stated)	56	-16	-3	89	104	23*
O=C(CCS(=O)(=O)Cc1ccccc1)NCC1CCCO1 (configuration not stated)	93	0	-3	95	97	93
COc1ccc(C2CCCN2C(=O)Nc2ccc(Cl)cc2)cc1OC (configuration not stated)	110	-8	0	100	115	86
CCOc1ccccc1NC(=O)c1cc(Cl)ccc1NC(=O)c1ccco1	50	6	-1	93	108	29*
Cc1cc(C)cc(Nc2ncc3c(n2)CC(c2ccco2)CC3=O)c1 (configuration not stated)	100	-4	4	100	112	97
Cc1ccc(-c2nnn(CC(=O)N(Cc3cccs3)C(C(=O)NC3CCCCC3)c3ccco3)n2)o1 (configuration not stated)	77	-31	-1	107	112	19*
Cc1ccc(O)c(C(=O)CC(=O)c2cccc(F)c2)c1	15*	2	11	70	102	13*
CC(=O)Oc1cccc(N2C(=O)c3ccc(C(=O)O)cc3C2=O)c1	97	4	0	93	115	2.0*
C=CCn1c(N)c(C(=O)OC(C)CC)c2nc3ccccc3nc21 (configuration not stated)	76	-5	3	93	123	109
Cc1ccccc1Cn1nnc2c1C(=O)c1ccccc1C2=O	2.1*	-8	-8	32*	127	12*
CC(NC(=O)NCc1cccnc1)(C(F)(F)F)C(F)(F)F	84	-4	-10	96	104	93
O=c1c2[nH]c3ccccc3c2ncn1CCN1CCCCC1	99	1	-13	108	105	88
O=C(COC(=O)Cc1cn2ccsc2n1)Nc1nc2ccccc2s1	96	-3	-8	93	119	7.2*
Cc1ccc(-c2c3c(=O)n(C)c(=O)n(C)c3c3c(C)cc(C)nn23)cc1	79	5	35	95	139	82
COc1ccc2nc(Nc3nc(C)c(CCC(C)C)c(=O)[nH]3)nc(C)c2c1	84	16	10	108	116	81
COc1ccccc1C(=O)NCCN1CCN(C(=O)c2ccccc2OC)CC1	93	-5	-3	99	103	85
O=C(NCCc1ccccc1F)C1CCCN1S(=O)(=O)c1ccc2ccccc2c1 (configuration not stated)	88	5	-3	99	104	101
SMILES	HUVEC prolif 384	ERb SRC1 inh	ERa coact inh	Fibroblast inh	ERa SRC1 pot	H69AR inhibit
COc1ccc(N2CCn3c2nc2c3c(=O)n(CCCc3ccccc3)c(=O)n2C)cc1	91	43	87*[fluorescence artefact?]	96	33	92
COc1ccc(OCC(=O)Nc2ncc3c(n2)CC(C)(C)CC3=O)cc1	90	-10	-1	98	126	86
Cc1sc2nc(C(C)Nc3ccccc3N3CCOCC3)[nH]c(=O)c2c1C (configuration not stated)	86	-5	-12	93	254*	49
COc1ccccc1NC(=O)c1ccccc1NC(=O)c1cc(Cl)ccc1NC(=O)c1ccco1	63	41	74*	95	64	77
N=c1oc2ccc3ccccc3c2cc1-c1nnc2n1CCCCC2	102	-6	0	106	106	86
CCCn1c2ccccc2c2nnc(SC(CC)C(=O)Nc3cc(C)on3)nc21 (configuration not stated)	106	25	38	110	101	32*
COc1ccccc1N1CCN(C(=O)C2c3ccccc3Oc3ccccc32)CC1	39	5	9	58	74	30*
Cc1cccc2c1N(CCCOc1ccc(C(C)(C)C)cc1)C(=O)C2=O	1.6*	1	8	91	90	0.8*
COC(=O)c1ccc(Cn2cnc3c(sc4nc(N5CCOCC5)c5c(c43)CCCC5)c2=O)o1	87	36	10	82	203*	58
Cc1ccc(S(=O)(=O)NCCCN2CCOCC2)c(C)c1	91	-5	3	99	107	88
O=C(Nc1ccc(O)cc1)C1CC=CCC1 (configuration not stated)	86	68*	44	97	18	96
CC(=Nc1ccccc1)C1=C(O)COC1=O	115	-8	-14	109	96	105
Cn1c(=O)c2c(nc(Oc3ccccn3)n2C)n(C)c1=O	91	2	2	97	109	88
COc1ccc(-c2n[nH]c(C(F)(F)F)c2-c2cc3ccccc3o2)c(O)c1	12*	6	1	79	239*	11*
COc1ccc(C2CC(c3ccc(Cl)c(Cl)c3)Nc3nc(N)nn32)cc1 (configuration not stated)	84	-4	-3	94	69	34*
COC(=O)c1nn2c(C(F)(F)F)cc(-c3ccc(Br)o3)nc2c1Br	93	5	21	58	95	33*
COc1ccc2[nH]c(=O)c(CN(Cc3ccc4c(c3)OCO4)C(C)=O)cc2c1	87	-16	-37	103	97	74
CCOC(=O)c1c(C)[nH]c(C(=O)COC(=O)c2oc3ccccc3c2C)c1C	75	-6	-4	99	102	80
